Measured values published in ChEMBL document CHEMBL3763156, “Imidazole-based pinanamine derivatives: Discovery of dual inhibitors of the wild-type and drug-resistant mutant of the influenza A virus” (Eur J Med Chem, 2016).

Tests used:
Influenza A virus [1] = assay: Antiviral activity against amantadine-sensitive Influenza A virus A/HK/68 (H3N2) expressing wild type M2 ion channel infected in MDCK cells assessed as protection against virus induced cytopathic effect after 48 hrs by microscopic analysis; assay type: functional, organism-based, Influenza A virus (A/Hong Kong/1/1968(H3N2))
In short: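 MDCK cells were grown 24 h to a confluent monolayer and rinsed twice. They were infected with 100 TCID50 virus for 2 h at 37 °C in 5% CO2, and the inoculum was removed. Serial two-fold compound dilutions in DMEM with 1.5 µg/mL trypsin were added for 48 h at 34 °C in 5% CO2. CPE percentage was scored microscopically. IC50 came from non-linear regression, as the mean of 2–3 determinations.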

Influenza A virus [2] = assay: Antiviral activity against amantadine-sensitive Influenza A virus A/HK/68 (H3N2) expressing wild type M2 ion channel infected in MDCK cells assessed as cell viability after 48 hrs by MTT assay; assay type: functional, organism-based, Influenza A virus (A/Hong Kong/1/1968(H3N2))
In short: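 Infected MDCK cells were given compound for 48 h, and the CPE-based result was confirmed by MTT viability. MTT was added from a 5 mg/mL stock for 4 h at 37 °C, stopped with DMSO, and read as absorbance at 490 nm. The 50% effective concentration was calculated by the Reed–Muench method, as the mean of 2–3 determinations.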

[3] = target: Matrix protein 2 (Influenza A virus (A/Udorn/307/1972(H3N2))) (UniProt P0DOF8); assay: Inhibition of Influenza A virus wild type M2 ion channel expressed in Xenopus oocytes at 100 uM after 2 mins by two-electrode voltage clamp assay; assay type: cell-based
In short: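 A/M2 channel (S31N for line 7, wild type for line 9) was expressed in Xenopus oocytes and recorded by two-electrode voltage clamp. Compound was applied at 100 µM, and the percentage inhibition of channel current was taken after 2 min. Values are mean ± SD.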

[4] = Cytotoxicity against MDCK cells assessed as cell viability after 48 hrs by MTT assay; assay type: cell-based, Canis lupus familiaris; settings: dog
In short: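 Uninfected MDCK cells were exposed to various compound concentrations for 48 h. MTT was added from a 5 mg/mL stock for 4 h at 37 °C, stopped with DMSO, and read at 490 nm. CC50 was calculated by the Reed–Muench method, as the mean of 2–3 determinations.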

[5] = target: Matrix protein 2 (Influenza A virus (A/Udorn/307/1972(H3N2))) (UniProt P0DOF8); assay: Inhibition of Influenza A virus wild type M2 ion channel expressed in 293Trex cells at 100 uM after 2 mins by patch clamp assay; assay type: cell-based
[6] = Influenza A virus, MDCK, 48 h, read-out: IC50

## CCCc1nc[nH]c1CN[C@@H]1C[C@@H]2C[C@H]([C@H]1C)C2(C)C
Influenza A virus [1]; [6]
  IC50: 2.5 µM
Influenza A virus [2]
  IC50: 3.3 µM
[3]
  inhibition: 97.9%
[4]
  CC50 at 48 h: 200 µM

## Cc1nc(C(C)C)[nH]c1CN[C@@H]1C[C@@H]2C[C@H]([C@H]1C)C2(C)C
Influenza A virus [1]; mdck
  IC50: Not Active
[4]
  CC50 at 48 h: 73.1 µM

## C[C@@H]1[C@H]2C[C@@H](C[C@H]1NCc1cnc(C3CCCC3)[nH]1)C2(C)C
Influenza A virus [1]; mdck
  IC50: Not Active
[4]
  CC50 at 48 h: 37.2 µM

## CCCc1nc(-c2ccccc2)[nH]c1CN[C@@H]1C[C@@H]2C[C@H]([C@H]1C)C2(C)C
Influenza A virus [1]; [6]
  IC50: 13.5 µM
Influenza A virus [2]
  IC50: 15.2 µM
[4]
  CC50 at 48 h: 143 µM

## CCc1ncc(CN[C@@H]2C[C@@H]3C[C@H]([C@H]2C)C3(C)C)[nH]1
Influenza A virus [1]; mdck
  IC50: Not Active
[4]
  CC50 at 48 h: 137 µM

## CCCCc1ncc(CN[C@@H]2C[C@@H]3C[C@H]([C@H]2C)C3(C)C)[nH]1
Influenza A virus [1]; mdck
  IC50: Not Active
[4]
  CC50 at 48 h: 70.4 µM

## C[C@@H]1[C@H]2C[C@@H](C[C@H]1NCc1cnc(-c3cccs3)[nH]1)C2(C)C
Influenza A virus [1]; mdck
  IC50: Not Active
[4]
  CC50 at 48 h: 75.6 µM

## C[C@@H]1[C@H]2C[C@@H](C[C@H]1NCc1cnc(-c3ccccc3)[nH]1)C2(C)C
Influenza A virus [1]; [6]
  IC50: 7.6 µM
Influenza A virus [2]
  IC50: 10.7 µM
[4]
  CC50 at 48 h: 79.9 µM

## CC(C)c1ncc(CN[C@@H]2C[C@@H]3C[C@H]([C@H]2C)C3(C)C)[nH]1
Influenza A virus [1]; mdck
  IC50: Not Active
[4]
  CC50 at 48 h: 114 µM

## C[C@@H]1[C@H]2C[C@@H](C[C@H]1NCc1[nH]cnc1C1CC1)C2(C)C
Influenza A virus [1]; [6]
  IC50: 3.4 µM
Influenza A virus [2]
  IC50: 3.8 µM
[4]
  CC50 at 48 h: 162 µM

## C[C@@H]1[C@H]2C[C@@H](C[C@H]1NCc1[nH]cnc1C(C)(C)C)C2(C)C
Influenza A virus [1]; [6]
  IC50: 8.3 µM
Influenza A virus [2]
  IC50: 12.9 µM
[4]
  CC50 at 48 h: 72.3 µM

## CCCc1nc(C(C)C)[nH]c1CN[C@@H]1C[C@@H]2C[C@H]([C@H]1C)C2(C)C
Influenza A virus [1]; [6]
  IC50: 10.2 µM
Influenza A virus [2]
  IC50: 13.5 µM
[4]
  CC50 at 48 h: 156 µM

## C[C@@H]1[C@H]2C[C@@H](C[C@H]1NCc1cncn1C)C2(C)C
Influenza A virus [1]; [6]
  IC50: 12 µM

## C[C@@H]1[C@H]2C[C@@H](C[C@H]1NCc1cnc(C(C)(C)C)[nH]1)C2(C)C
Influenza A virus [1]; [6]
  IC50: 8.8 µM
Influenza A virus [2]
  IC50: 12.4 µM
[4]
  CC50 at 48 h: 107 µM

## C[C@@H]1[C@H]2C[C@@H](C[C@H]1NCc1cnc(C3CC3)[nH]1)C2(C)C
Influenza A virus [1]; mdck
  IC50: Not Active
[4]
  CC50 at 48 h: 94.5 µM

## C[C@@H]1[C@H]2C[C@@H](C[C@H]1NCc1[nH]cnc1-c1ccccc1)C2(C)C
Influenza A virus [1]; mdck
  IC50: Not Active
[4]
  CC50 at 48 h: 39.7 µM

## C[C@@H]1[C@H]2C[C@@H](C[C@H]1NCc1cnc(C3CCCCC3)[nH]1)C2(C)C
Influenza A virus [1]; mdck
  IC50: Not Active
[4]
  CC50 at 48 h: 33.5 µM

## CC(C)Cc1ncc(CN[C@@H]2C[C@@H]3C[C@H]([C@H]2C)C3(C)C)[nH]1
Influenza A virus [1]; [6]
  IC50: 8.7 µM
Influenza A virus [2]
  IC50: 15.2 µM
[4]
  CC50 at 48 h: 74.8 µM

## Cc1nc(C2CC2)[nH]c1CN[C@@H]1C[C@@H]2C[C@H]([C@H]1C)C2(C)C
Influenza A virus [1]; [6]
  IC50: 15.3 µM
Influenza A virus [2]
  IC50: 21.2 µM
[4]
  CC50 at 48 h: 74.9 µM

## Cc1nc[nH]c1CN[C@@H]1C[C@@H]2C[C@H]([C@H]1C)C2(C)C
[5]
  inhibition: 95.8%
Influenza A virus [1]; [6]
  IC50: 3.2 µM
[4]
  CC50 at 48 h: 252 µM

## CCc1nc(C)c(CN[C@@H]2C[C@@H]3C[C@H]([C@H]2C)C3(C)C)[nH]1
Influenza A virus [1]; [6]
  IC50: 4.1 µM
Influenza A virus [2]
  IC50: 4.5 µM
[3]
  inhibition: 91.7%
[4]
  CC50 at 48 h: 136 µM

## Cc1ncc(CN[C@@H]2C[C@@H]3C[C@H]([C@H]2C)C3(C)C)[nH]1
Influenza A virus [1]; mdck
  IC50: Not Active
[4]
  CC50 at 48 h: 202 µM

## CCc1nc[nH]c1CN[C@@H]1C[C@@H]2C[C@H]([C@H]1C)C2(C)C
Influenza A virus [1]; [6]
  IC50: 5.8 µM
Influenza A virus [2]
  IC50: 6.7 µM
[4]
  CC50 at 48 h: 180 µM

## CCCc1nc(C2CC2)[nH]c1CN[C@@H]1C[C@@H]2C[C@H]([C@H]1C)C2(C)C
Influenza A virus [1]; [6]
  IC50: 6.9 µM
Influenza A virus [2]
  IC50: 10.8 µM
[4]
  CC50 at 48 h: 112 µM
